High-throughput results deposited in PubChem by The Scripps Research Institute Molecular Screening Center.
TCR CD3 inh = inhibitors of human TCR-CD3 interaction. TAMRA-labeled TCR probe fluorescence, biochemical. AID 651800. inhibition, % at 9.4 µM. 360,000 compounds, 0.37% hits; in the data active means inhibition above about 19%;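 further: recombinant mutant TCR 2C K166C tagged with TAMRA read by polarization; 0% = receptor in buffer alone and 100% = receptor with positive control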
PRMT1 inh = blocks human protein arginine methyltransferase 1; recombinant PRMT1, activity-based probe fluorescence polarization; inhibition, % at 2.79 µM; 370,000 compounds, 1.3% hits; AID 652257;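 active means inhibition above about 21% made by adding two undisclosed values, limit read from the data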
Target sequence (Q99873 whole entry, looked up): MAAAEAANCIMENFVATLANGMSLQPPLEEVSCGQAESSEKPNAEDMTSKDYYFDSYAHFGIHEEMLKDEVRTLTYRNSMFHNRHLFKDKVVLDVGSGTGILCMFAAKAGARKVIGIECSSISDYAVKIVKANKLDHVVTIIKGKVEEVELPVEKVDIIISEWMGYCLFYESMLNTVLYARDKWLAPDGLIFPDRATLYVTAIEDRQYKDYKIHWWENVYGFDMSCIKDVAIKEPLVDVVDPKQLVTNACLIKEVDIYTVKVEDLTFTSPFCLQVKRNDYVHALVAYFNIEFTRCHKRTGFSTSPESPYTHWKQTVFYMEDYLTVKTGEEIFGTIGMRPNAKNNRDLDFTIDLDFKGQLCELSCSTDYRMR
HTRA1 inh = blocks human HTRA1 serine peptidase; inhibition, % at 5.96 µM; recombinant HTRA1, FP-rhodamine activity-based probe, fluorescence polarization; 340,000 compounds, 0.5% hits; Q92743; in the data active means inhibition above about 36%;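 further: 0% = enzyme with DMSO and 100% = wells lacking enzyme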
ABHD4 inh = inhibitors of mouse ABHD4; Q8VD66; purified mABHD4, FP-Rh probe fluorescence polarization; inhibition, % at 8.92 µM; 370,000 compounds, 0.54% hits;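 active means inhibition exceeding the mean over every tested compound plus 3 SD, cut at about 30% in these data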;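 further: 0% = plate median of compound wells and 100% = S159A mutant with DMSO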
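Doses – 8.92 µM, single dose · Material – wild-type mouse ABHD4 protein · Replication – single well per compound (singlicate) · Measure – percent inhibition of probe binding, normalized to plate controls · Schedule – 45 min compound pre-incubation plus 60 min probe step, 25 °C · Detection – fluorescence polarization with parallel and perpendicular emission, 525/598 nm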
SIAE inh = human SIAE inhibition, primary screen | Q9HAT2 | SIAE FP-Rh probe binding, fluorescence polarization | inhibition, % at 9.66 µM | 370,000 compounds, 0.69% hits | AID 1053197;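 active means inhibition above a cutoff: mean of compounds within the control limits plus 3 SD of those, cut at about 17% in these data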;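 further: 0% = plate median of compound wells and 100% = probe without SIAE protein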
* marks the source's active call; other numbers are inactive results; nt = no result shown. Only some compounds are listed: those with a hit (about 2.7% of all), similar ones and a draw of the others.

SMILES | TCR CD3 inh | PRMT1 inh | HTRA1 inh | ABHD4 inh | SIAE inh
COc1ccc(NC(=S)Nc2cccc(Cl)c2)cc1OC | 4 | 24* | 2 | 27 | 3
Cc1cc(C)n2nc(-c3ccccc3)c(-c3ccccc3)c2n1 | 3 | 0 | 3 | -8 | -4
Cc1cc(C)cc(Nc2ccc(C(=O)O)cc2N)c1 | 15 | 3 | 23 | 12 | 5
C[C@H]1CCC[C@H](O)CC(=O)c2c(O)cc(O)cc2CC(=O)O1 | nt | 1 | nt | 16 | 1
O=C(Cn1nnc(-c2ccncc2)n1)Nc1ccc(Oc2ccccc2)cc1 | nt | 2 | nt | -4 | -6
COC(=O)C1=C(C)N(Cc2ccco2)C(=O)/C1=C\c1ccc([N+](=O)[O-])cc1 | -4 | 24* | 4 | 10 | 5
CCN(CC)CC(C)CNC(=O)C1(O)c2ccccc2NC(=O)N1c1ccc(Cl)c(Cl)c1 (centres undefined) | -4 | -5 | -4 | -5 | 4
Cc1cc(C)c(S(=O)(=O)/N=C2/C=C(Sc3ncn[nH]3)C(=O)c3ccccc32)cc1C | 6 | 81* | 22 | 43* | 20*
O=C(NC1CCC1)O[C@H]1CC[C@@]23CCCN2C(=O)CCC[C@H]3C1 | nt | -2 | nt | -1 | 4
O=C(CNC(=O)c1ccc(Br)cc1)NCC(=O)OCC(=O)c1ccc([N+](=O)[O-])cc1 | -1 | 23* | 7 | 6 | 8
COC(=O)[C@H]1C[C@@]2(Oc3ccc(Br)cc3)c3ccccc3N(C(=O)OC(C)(C)C)[C@H]2N1C(=O)OC(C)(C)C | nt | 3 | nt | -11 | 3
COc1cccc(C(=O)Oc2c(CN3CCOCC3)cc(Cl)c3cccnc23)c1 | -4 | 0 | 36 | 9 | -1
Oc1ccc(CNc2ccccc2F)c2cccnc12 | -1 | 5 | 10 | -2 | 9
CCc1cc(SC#N)cc(C)c1NC(=O)CCl | 3 | 31* | 4 | 6 | -1
CN(C(=O)c1cccc(NC(=O)Cc2cccc(NC(=O)C3CCCN(C(=O)C4CCC4)C3)c2)c1)C1CCC1 (centres undefined) | -3 | -6 | 0 | -5 | -2
Cc1ccc(NCc2nnc(SCC(=O)c3ccccc3)n2Cc2ccco2)c(C)c1 | -8 | 24* | -13 | -13 | -4
CCOC(=O)C1(C)CCN1C(=O)c1ccc(SC(F)(F)F)cc1 (centres undefined) | 6 | -1 | nt | -1 | 3
CC1(C)CC(=O)C=C(c2ccc(COC(=O)c3ccc(Br)cc3)cc2)C1=O | -4 | 2 | nt | 0 | 6
CN1CCc2cc3c(c4c2[C@H]1[C@H](O)c1ccccc1-4)OCO3 | 15 | 49* | 17 | 46* | 12
CC(C)(C)c1cc[n+](/C(C(=S)Nc2ccccc2F)=C(/[O-])c2ccc3c(c2)OCCO3)cc1 | 9 | 24* | -7 | -9 | -10
O=C(NNC(=S)NC(=O)c1ccco1)c1ccc(NC(=O)c2ccccc2)cc1 | 13 | -2 | -19 | 4 | 2
Brc1cccc(C=Nc2cccc3ncccc23)c1 | 2 | 0 | 10 | -1 | 3
Cc1ccc2[nH]c(=O)c(CN(Cc3cccnc3)Cc3nnnn3CC3CCCO3)cc2c1 (centres undefined) | -3 | 1 | -5 | 0 | 0
COC(=O)C1=C(C)NC(=O)NC1c1ccc(-c2ccc(Cl)cc2)o1 (centres undefined) | -3 | 4 | -7 | -6 | 7
Cc1cc(-c2nnc(SCC(=O)Nc3nc(-c4ccccc4)cs3)o2)no1 | 5 | 25* | 9 | 20 | 8
SMILES | TCR CD3 inh | PRMT1 inh | HTRA1 inh | ABHD4 inh | SIAE inh
C[C@@H]1CN([C@@H](C)CO)C(=O)CCCn2cc(nn2)CO[C@H]1CN(C)C(=O)Nc1cccc(C(F)(F)F)c1 | -5 | 4 | nt | 9 | 9
Cn1nnnc1SCC1=C(C(=O)O)N2C(=O)C(NC(=O)Cn3nc(C(F)F)cc3C3CC3)C2SC1 (centres undefined) | 0 | 24* | 11 | 7 | 0
COc1ccc(C(=O)c2sc3nc(C)cc(-c4cccs4)c3c2N)cc1 | 5 | 6 | -34 | -2 | -8
O=C1C=CC(=O)C(C2=C3C(=O)N(CCc4ccccc4)CC(=O)N3CCC2)=C1 | 8 | 88* | nt | 27 | 13
CCOC(=O)c1c(NC(C)=O)sc2c(O)c(Br)cc(Br)c12 | 9 | 10 | 0 | 36* | 6
C(=N\Nc1nc(-c2ccccc2)cs1)/c1ccco1 | -3 | 24* | 9 | 13 | 8
COc1ccc(S[C@]2(C(=O)N3CCN(c4ncccn4)CC3)CC(=O)N(C(=O)c3ccccc3)[C@@H]2c2ccc(OC)cc2)cc1 | nt | 24* | nt | -1 | -3
Cc1ccc(CC2CC(=O)N(CCc3ccccc3)C2=O)cc1 (centres undefined) | 3 | 2 | 4 | 3 | -6
O=C(O)CNC(=O)CC1S/C(=N/N=C/c2ccccc2O)NC1=O (centres undefined) | -6 | 3 | 0 | -3 | -1
O=C(O)Cn1nncc1-c1ccc(C(F)(F)F)cc1 | 1 | 2 | nt | 7 | 1
Cc1cc(C)c(NC(=O)CS)c(Cl)c1 | -5 | 10 | -1 | 0 | 9
CN(c1ccccc1)S(=O)(=O)c1ccc(NC(=O)c2ccc(-c3ccccc3)cc2)cc1 | 63* | 0 | -51 | -15 | 4
COc1ccc(OC)c(NC(=O)COC(=O)/C=C/c2ccco2)c1 | -3 | 23* | 5 | 1 | -4
c1ccc(-c2nc(-c3ccco3)n3ccccc23)cc1 | -3 | 24* | 24 | 2 | 1
COc1ccc(C(=O)Nc2ccc3c(c2)OCCO3)c(OC)c1 | -5 | 1 | -1 | -6 | 6
CCCN(C)C1CN(Cc2cn(CCCOC)nn2)S(=O)(=O)C1 (centres undefined) | 0 | 23* | nt | 6 | -1
CN1c2ccccc2C(O)=C(C(=S)Nc2ccccc2)S1(=O)=O | 0 | 22* | -3 | -5 | -6
CCOc1ccc(CCNC(=O)c2cc3sccc3n2Cc2ccccc2)cc1OCC | nt | -5 | nt | 0 | 5
Cc1ccc(-n2sc3ccccc3c2=O)cc1 | 2 | 76* | 4 | 5 | 10
Cc1ccc(C)c(N2C(=N)S/C(=C\c3ccc(-c4ccccc4C(=O)O)o3)C2=O)c1 | -3 | 7 | -13 | 34* | 2
COc1ccc(S(=O)(=O)Nc2ccc(O)c3ccccc23)cc1 | -5 | 23* | 9 | 37* | 2
O=C1C(C2=C(O)c3ccccc3C2=O)=Nc2ccccc21 | -3 | 21* | 22 | 40* | 10
O=C1CSC(=S)N1N=Cc1ccc(Cl)s1 | -22 | 25* | 12 | 15 | -44
CC(=O)NC(c1cccs1)c1cc(F)c2cccnc2c1O (centres undefined) | 10 | -3 | 35 | 9 | 7
CCOc1ccc(N2C(=O)CC(Sc3ccccc3C(=O)O)C2=O)c([N+](=O)[O-])c1 (centres undefined) | 2 | 68* | 1 | 9 | -4
Cc1cc(O)ccc1Nc1nc2ccccc2nc1Nc1ccc(O)cc1C | 14 | 11 | 34 | 23 | 20*
N#Cc1c(N)sc2c1CCCCCC2 | -2 | 21* | 8 | 8 | 14
O=C(CCNc1cccc(F)c1)c1cc2ccccc2o1 | 6 | 16 | -4 | -7 | -1
Cc1ccc(-c2nnc(OCc3nc4ccccc4n3C)c3ccccc23)cc1 | -4 | 2 | 7 | 4 | 1
